From ChEMBL document CHEMBL1140591, “Syntheses of novel myxopyronin B analogs as potential inhibitors of bacterial RNA polymerase” (Bioorg Med Chem Lett, 2007) come the findings set out here.

One may read the MIC as the lowest concentration found to suppress growth. High values mean weaker potency, low ones greater potency. Broadly, the inhibition is the percentage by which the read-out fell short of the control. A lower inhibition goes with a response near the control. As a reminder, the IC50 is the concentration that inhibits the measured activity by half.

The test system of one data set is Staphylococcus aureus. Nature of the data set: Antibacterial activity against Staphylococcus aureus. The data set is classed as functional.
Data set [1] deals with Escherichia coli. Briefly: Inhibition of Escherichia coli DNA-dependent RNA polymerase at 10 uM by nucleotide coupled NADPH/pyrophosphate release assay.
Data set [2] concerns Escherichia coli. Nature of the data set: Antibacterial activity against Escherichia coli. The data set is classed as functional. The gist of the method: (§1)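 MIC determined by growth inhibition testing; the same test was also run against S. aureus.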
A further data set concerns CEM-SS. Nature of the data set: Cytotoxicity against human CEM-SS cells upto 40 uM after 3 days. The data set is classed as cell-based. The note with it: 72 h. The gist of the method: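 CEM-SS T lymphocytes were incubated with compound for 3 days and then treated with XTT. The signal was read […] at 450 nm/650 nm, and CC50 was determined from the readings.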

Data set [3] can be described thus: Inhibition of Escherichia coli DNA-dependent RNA polymerase by nucleotide coupled NADPH/pyrophosphate release assay. An outline of the steps:
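In the pyrophosphate-release coupled assay, NADPH was monitored by fluorescence (emission ~440 nm) instead of absorbance at 340 nm. Some compounds were also tested by incorporation of radiolabeled nucleotide into RNA.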

In data set [4] the test system is Escherichia coli. Briefly: Antibacterial activity against Escherichia coli Tol C mutant. The data set is classed as functional. An outline of the steps:
as §1

Each structure is given as a SMILES string. ≈ marks a conversion by molar mass, not a printed value.

For `CCCCCCCCC(=O)c1c(O)cc(CCC/C=C/NC(=O)OC)oc1=O`, the MIC in the data set with Staphylococcus aureus and in the data set with Escherichia coli [2] was above 64 µg/mL each time. Further, the inhibition in the data set with Escherichia coli [1] was below 20%. Also, the Activity result in the data set on CEM-SS is recorded as “Non-toxic”.

In the case of `CCCC/C(C)=C/C=C(\C)C(=O)c1c(O)cc([C@H](C)CC/C=C/NC(=O)OC)oc1=O` [MYXOPYRONIN B], the MIC was 1 µg/mL (≈ 2.32 µM) in the data set on Staphylococcus aureus, above 64 µg/mL in the data set with Escherichia coli [2] and 2 µg/mL (≈ 4.63 µM) with Escherichia coli [4]. 0.92 µM corresponded to half-maximal inhibition in data set [3] (IC50). For the same compound, the Activity entry in the data set on CEM-SS is listed as “Non-toxic”.

Regarding `CCCC/C(C)=C/C=C(\C)C(=O)c1c(O)cc(CCC/C=C/NC(=O)OC)n(C)c1=O`, the MIC in the data set on Staphylococcus aureus and against Escherichia coli [2] was above 64 µg/mL throughout. In data set [3], this compound came in with an IC50 of 15 µM. In the data set with CEM-SS, the Activity entry was “Non-toxic”.

With `CCCC/C(C)=C/C=C(\C)C(=O)c1ccc(C(C)CC/C=C/NC(=O)OC)cc1O` (stereo not drawn), the MIC against Staphylococcus aureus and with Escherichia coli [2] was above 64 µg/mL in each case. The compound also returned an inhibition in the data set on Escherichia coli [1] of 38%. Also, the Activity entry with CEM-SS was “Non-toxic”.

In the case of `CCCCCC(=O)c1c(O)cc(CCC/C=C/NC(=O)OC)oc1=O`, the MIC with Staphylococcus aureus and in the data set on Escherichia coli [2] was above 64 µg/mL in each case. The same compound registered an inhibition with Escherichia coli [1] below 20%. Further, in the data set on CEM-SS, the Activity result is listed as “Non-toxic”.

With `COC(=O)N/C=C/CCC(C)c1cc(O)c(C(=O)NC/C=C(\C)CCC=C(C)C)c(=O)o1` (stereo not drawn), the figures for the MIC in the data set with Staphylococcus aureus, in the data set with Escherichia coli [2] and with Escherichia coli [4] were above 64 µg/mL, above 64 µg/mL and 16 µg/mL (≈ 35.8 µM), respectively. This compound returned an inhibition in the data set on Escherichia coli [1] below 20%. Moreover, in the data set with CEM-SS, the Activity result is given as “Non-toxic”.

As to `COC(=O)N/C=C/CCCc1cc(O)c(C(=O)/C=C/c2ccc3[nH]ccc3c2)c(=O)o1`, the MIC in the data set on Staphylococcus aureus and with Escherichia coli [2] was above 64 µg/mL throughout. In addition, the inhibition with Escherichia coli [1] is below 20%. For the same compound, in the data set on CEM-SS, the Activity entry is reported as “Non-toxic”.

On to `CCCC/C(C)=C/C=C(\C)C(=O)c1c(O)cc(C(C)CC/C=C/NC(=O)OC)n(C)c1=O` (stereo not drawn), for which the MIC against Staphylococcus aureus and against Escherichia coli [2] was above 64 µg/mL each time. In addition, 20.5 µM corresponded to half-maximal inhibition in data set [3] (IC50). For the same compound, the Activity entry in the data set with CEM-SS is on record as “Non-toxic”.

In the case of `CCCC/C(C)=C/C=C(\C)C(=O)c1c(O)cc(CCC/C=C/NC(=O)OC)oc1=O` [DESMETHYL MYXOPYRONIN B], the results for the MIC against Staphylococcus aureus, against Escherichia coli [2] and in the data set with Escherichia coli [4] were 4 µg/mL (≈ 9.58 µM), above 64 µg/mL and 1 µg/mL (≈ 2.4 µM), respectively. The compound also yielded an IC50 in data set [3] of 0.34 µM. The Activity result in the data set with CEM-SS is “Non-toxic”.

Take `COC(=O)N/C=C/CCCc1cc(O)c(C(=O)/C(C)=C\c2ccco2)c(=O)o1`: the MIC against Staphylococcus aureus and in the data set on Escherichia coli [2] was above 64 µg/mL in each case. Besides, the inhibition in the data set on Escherichia coli [1] was below 20%. For the same compound, the Activity entry in the data set on CEM-SS is given as “Non-toxic”.
